Screens from PubChem.
Only some compounds are listed: those with a hit (about 2.2% of all), similar ones and a draw of the others.
TRAIL sens C8: viability loss with TRAIL in NB7+C8 cells, primary screen, TRAIL sensitizer project, cell-based, ATPlite luminescence. inhibition (viability loss, TRAIL sensitization), % at 10 µM. 360,000 compounds, 1% hits;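 active = compounds causing at least 50% loss of cell viability in the single-dose screen, relative to plate controls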
Wee1 degr inh: Wee1 degradation inhibitors, primary screen, cell-based, HeLa, Wee1K328M-luciferase, luminescence. reporter increase, % at 5 µM. 220,000 compounds, 1.2% hits. Wee1-like protein kinase (Homo sapiens), P30291. HeLa Luc-Wee1K328M stability; 100% = proteasome inhibitor MG132 effect;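 active = activation above the mean of all tested compounds plus 3 SD, set per screening run, cut at about 8.8% in these data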;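 note: cells exposed to compound for 20 h before luminescence read; 0% = DMSO alone and 100% = MG132 at 30 µM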
PPC-1+TRAIL kill: compounds killing PPC-1 cancer cells with TRAIL present, primary screen, TRAIL potentiator project, ATPLite luminescence, uHTS; AID 1443, 2008; 220,000 compounds, 0.41% hits; cell killing (% activity), % at 4 µM or 5 µM; PPC-1 cells + TRAIL, ATPLite viability luminescence;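 active = cell killing above 50% in the first pass at 4 µM, then a duplicate retest at 5 µM averaging 50% or more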;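 note: plate controls were cells with TRAIL plus DMSO for no effect and medium-only wells lacking cells for full effect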
PKD1 inh: inhibitors of human PKD1 kinase, biochemical, fluorescence polarization | Serine/threonine-protein kinase D1 (Homo sapiens), Q15139 | PKD1 kinase fluorescence polarization assay | inhibition, % (concentration not given with the values) | 200,000 compounds, 0.056% hits | AID 797, 2007; in the data active = inhibition above about 50%
Target sequence (Q15139 whole entry, looked up): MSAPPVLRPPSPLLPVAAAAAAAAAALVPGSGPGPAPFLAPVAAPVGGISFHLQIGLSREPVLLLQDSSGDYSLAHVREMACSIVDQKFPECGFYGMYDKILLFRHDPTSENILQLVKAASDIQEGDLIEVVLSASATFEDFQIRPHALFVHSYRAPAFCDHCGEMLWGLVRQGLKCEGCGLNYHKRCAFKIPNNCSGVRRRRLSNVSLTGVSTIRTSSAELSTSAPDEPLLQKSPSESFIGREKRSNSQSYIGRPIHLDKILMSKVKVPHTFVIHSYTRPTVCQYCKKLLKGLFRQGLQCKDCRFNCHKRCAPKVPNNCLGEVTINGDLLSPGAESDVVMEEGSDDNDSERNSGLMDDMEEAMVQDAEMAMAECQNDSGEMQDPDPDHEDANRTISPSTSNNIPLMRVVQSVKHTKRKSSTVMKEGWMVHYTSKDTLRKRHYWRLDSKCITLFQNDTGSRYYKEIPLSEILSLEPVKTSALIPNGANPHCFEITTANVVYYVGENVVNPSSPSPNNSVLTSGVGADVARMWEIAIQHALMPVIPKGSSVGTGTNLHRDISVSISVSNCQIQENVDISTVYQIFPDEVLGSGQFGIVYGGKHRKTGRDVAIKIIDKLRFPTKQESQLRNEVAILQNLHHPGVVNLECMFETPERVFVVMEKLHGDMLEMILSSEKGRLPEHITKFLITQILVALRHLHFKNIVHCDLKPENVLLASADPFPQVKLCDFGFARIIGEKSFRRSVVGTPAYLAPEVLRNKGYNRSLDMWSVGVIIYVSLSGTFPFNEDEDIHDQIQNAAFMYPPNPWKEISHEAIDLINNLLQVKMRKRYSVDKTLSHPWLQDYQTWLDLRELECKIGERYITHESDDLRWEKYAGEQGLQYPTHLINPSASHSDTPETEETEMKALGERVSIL
FLuc inh counter: firefly luciferase enzyme inhibitors, primary screen, artefact control for luciferase-based inhibitor screens, biochemical, luminescence, ATPLite; AID 1006, 2008; 200,000 compounds, 1.5% hits; inhibition, % at 10 µM; Luciferin 4-monooxygenase (Photinus pyralis), P08659; 10 min;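 active = inhibition above about 50% when tested at 10 µM, limit read from the data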
FLuc act counter: FLuc activators, initial screening, artefact control for FLuc-dependent activation tests, biochemical, ATPlite luminescence; Luciferin 4-monooxygenase (Photinus pyralis), P08659; ATPlite luciferase biochemical, 10 min; 0 = ATP-free wells, 1 = DMSO control; activation factor at 10 µM; 200,000 tested, under 10 active;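 active = luciferase activation factor, scaled between plate controls, of at least 2 with compound at 10 µM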
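assay system = Luciferase/luciferin detection reagent, cell-free biochemical luciferase assay | also added = ATP substrate | times = 10 min post-reagent at room temperature | measured by = luminescence from luciferase reaction | measure = luciferase activation, seen as luminescence increase over controls | benchmarks = low control with PBS replacing ATP, high control enzyme plus ATP without compound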
* = called active by the depositor; / = no result given.

SMILES	TRAIL sens C8	Wee1 degr inh	PPC-1+TRAIL kill	PKD1 inh	FLuc inh counter	FLuc act counter
CCOc1ccc2c(c1)S/C(=C\c1cccs1)C(=O)N2	-23	9.0*	5	/	/	/
COCCCN(C(=O)C1CCC1)c1c(N)n(Cc2ccccc2)c(=O)[nH]c1=O	-6	/	/	/	/	/
C=CCn1c(C)cc(C2=NNC(=Nc3ccc(C)cc3)SC2)c1C	21	-1	-5	-12	2	1
O=C1C=CC(=O)C(CNc2ccc(C(=O)OCc3ccccc3)cc2)=C1	91*	/	/	/	/	/
O=C(NCCN1CCOCC1)c1ccc(Cl)c(Cl)c1	-4	/	/	/	/	/
COc1ccc(N2C(=O)c3ccc(C(=O)Nc4ccccc4OC)cc3C2=O)cc1	-8	/	/	/	/	/
O=C1C2C3C=CC(C2C(=O)N1c1ccccc1O)C1C2C(=O)N(c4ccccc4O)C(=O)C2C31 (configuration not stated)	3	8.8*	11	0	-9	1.1
CCCc1nn(C)c(C(=O)Nc2cccc(Cl)c2)c1Cl	-3	-2	51*	26	1	1
Cc1cccc(N2C(=O)N3[C@H]4c5ccccc5OC[C@@H]4[C@@H](c4ccccc4)[C@@]3(C)C2=O)c1	8	/	/	/	/	/
C=CCn1c(SCC(=O)Nc2ccccc2-c2ccccc2)nc2cc(C(=O)O)ccc2c1=O	4	1	11	0	-7	1.1
Cc1ccc(-c2nnc(-c3ccccc3Br)o2)cc1	58*	/	/	/	/	/
Cc1ccc(C2N=C(N)Nc3nc(=O)c4ccccc4n32)cc1 (configuration not stated)	-11	-2	11	/	/	/
Cc1ccc(-c2c3c(=O)n(C)c(=O)n(C)c3cn2Cc2cccnc2)cc1	-14	24*	18	2	-9	1.1
Cc1ccc(-n2nc3cc(C)c(N)cc3n2)cc1	12	6	2	-3	81*	0.2
Nc1cccc(-c2nc3ccc(C(=O)c4ccccc4)cc3[nH]2)c1	63*	/	/	/	/	/
COCCCNC(=O)CNC(=S)N(Cc1ccc(F)cc1)C1CCCCC1	10	10*	6	-12	-5	1
C#Cc1ccc(NC(=O)C2(C)CCN2C(=O)CC(c2ccccc2)c2ccccc2)cc1 (configuration not stated)	93*	/	/	/	/	/
COc1ccc(C(=O)OCC(=O)NCc2ccccc2)c(OC)c1OC	-5	-3	20	0	-5	1.1
Clc1ccc2c(c1)[C@H]1OCC[C@H]1[C@@H](c1ccco1)N2	12	8	14	1	59*	0.4
COc1ccc(C2C(C(=O)N3CCN(c4ccccc4F)CC3)c3ccccc3C(=O)N2C)cc1 (configuration not stated)	67*	-2	5	3	-7	1.1
CCOc1ccccc1CNC(=O)C1CCN(c2nn3c(=O)cc(C)nc3s2)CC1	0	/	/	/	/	/
COc1ccc(OCC(=O)N/N=C(\C)c2cc3ccccc3o2)cc1	64*	-1	40	-7	81*	0.2
C/C=C/c1ccc(OCCCNC2CCCC2)c(OC)c1	54*	4	34	-11	0	1
CC(C)(C)c1ccc(O)c(/C=N\O)c1	72*	3	-23	-2	0	1
Cc1cccc(-n2ncc3c(N4CCCC4)ncnc32)c1	80*	4	44	3	87*	0.1
SMILES	TRAIL sens C8	Wee1 degr inh	PPC-1+TRAIL kill	PKD1 inh	FLuc inh counter	FLuc act counter
COc1ccc(/C=N/N=C(\N)c2nonc2N)cc1	18	0	10	-9	52*	0.5
Cc1cccc(CSc2ncccc2C(=O)O)c1	3	-3	54*	-7	-2	1
O=C(CSc1ccc(Br)cc1)NC1CCCCCC1	-5	/	/	/	/	/
COC(=O)N/N=C(\C)c1ccco1	-5	-1	13	-2	-1	1
Cn1cccc1/C=C1\Cc2ccccc2C1=O	16	2	-2	2	58*	0.4
COc1ccccc1/C=C/C1(C(=O)NC2CCCC2)CC(=O)N1c1ccc(C)cc1 (configuration not stated)	60*	1	10	1	-7	1.1
CCOC(=O)c1csc(NC(=O)CN2CCN(C)CC2)n1	-7	/	/	/	/	/
Cc1cccc(Sc2c([N+](=O)[O-])ncn2C)c1	-6	2	14	8	52*	0.5
CN(C(=O)CS(=O)(=O)c1cn(CC(=O)N2CCCC2)c2ccccc12)c1ccccc1	-6	/	/	/	/	/
Cc1nn(-c2ccccc2)c(Cl)c1/C=N/Nc1ccc(Cl)c(C(=O)O)c1	50	-1	52*	-5	87*	0.1
COc1ccc(C(=O)c2ccc3oc(-c4ccc(OC)cc4)c(-c4ccc(O)cc4)c3c2)cc1	9	/	/	/	/	/
COCc1nnc(NS(=O)(=O)c2ccc(NC(C)=O)cc2)s1	1	9.9*	0	5	-5	1.1
Cc1ccc(-c2ccc(SCC(=O)NCC3CCCO3)nn2)cc1 (configuration not stated)	10	1	39	7	30	0.7
CCCCCCCCCCCC1N=C(N)NC(CCCO)=C1C(=O)OC (configuration not stated)	63*	/	/	/	/	/
CCc1ccc(NC(=O)CCc2nc3ccccc3[nH]2)cc1	4	9.5*	31	-4	-2	1
O=C(O)c1ccc(Cl)c(NC(=O)C2CCN(S(=O)(=O)c3cccs3)CC2)c1	2	/	/	/	/	/
O=c1[nH]c2ccccc2nc1/C=C(\O)C1CC1	14	0	24	-10	0	1
COc1ccc(Cn2cc(CN3CCOCC3)nn2)cc1	-8	/	/	/	/	/
O=C(CCl)N1c2ccccc2CCc2ccccc21	95*	/	/	/	/	/
CCCCC(=O)OCC(=O)c1[nH]c(C)c(C(C)=O)c1C	-1	6	7	-8	4	1
COc1ccccc1CC(=O)NNC(=O)CN(C)S(=O)(=O)c1ccc(Cl)cc1	4	/	/	/	/	/
CCn1ncc(/C=C/C(=O)c2ccccc2)c1C	29	4	50	-6	82*	0.2
COC(=O)c1ccc(C(=O)OC)c(NC2=NS(=O)(=O)c3ccccc32)c1	11	-2	-8	0	-3	1
O=C(C1=NN[C@@H]2C(=O)N(c3cccc(F)c3)C(=O)[C@H]12)c1ccc2ccccc2n1	3	5	21	4	-5	1
Cn1c(=O)c2c(SCC(=O)Nc3ccccc3F)nc(-c3ccccc3F)nc2n(C)c1=O	10	/	/	/	/	/
CCOC(=O)c1sc2nc3c(SCC(=O)O)cc(C(=O)c4cc(F)ccc4O)cn3c(=O)c2c1C	28	3	11	-17	51*	0.5
